Measured values published in ChEMBL document CHEMBL1121779, “Thiophene systems. 5. Thieno[3,4-b][1,5]benzoxazepines, thieno[3,4-b][1,5]benzothiazepines, and thieno[3,4-b][1,4]benzodiazepines as potential central nervous system agents” (1981).
Active and inactive are the calls of the source. No cut-off for these calls is given here.

How the values were obtained:
Mus musculus [1] = experiment: Compound was tested for the neuroleptic activity as measured by it's antagonism of d-amphetamine induced lethality in grouped mice(GAL) when administered perorally; 3.2-5.5; type: functional; settings: po
Mus musculus [2] = experiment: Inhibition of tetrabenazine induced depression in mice was following p.o. administration; Inactive.; type: functional, organism-based
Rattus norvegicus [3] = experiment: Reduction in motor activity in rats following p.o. administration.; type: functional
Procedure, shortened: (§1)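 Rats in groups of five given graded oral doses. Locomotor activity counted per rat over 5 min at the time of peak effect, which was set earlier with a selected dose. MDD50 is the dose giving 50% reduction versus controls, taken from linear regression.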

Mus musculus [4] = experiment: Compound was tested for the neuroleptic activity as measured by it's antagonism of d-amphetamine induced lethality in grouped mice(GAL) when administered perorally; 1.4-3.1; type: functional; settings: po
Mus musculus [5] = experiment: Minimum effective dose causing antagonism of tetrabenazine induced depression in mice was determined when administered perorally; type: functional; settings: po, read-out: MED
Mus musculus [6] = experiment: Compound was tested for the neuroleptic activity as measured by it's antagonism of d-amphetamine induced lethality in grouped mice(GAL) when administered perorally; Inactive at 20 mg/kg; type: functional, organism-based; design: dose 20 mg/kg
Mus musculus [7] = experiment: Compound was tested for the neuroleptic activity as measured by it's antagonism of d-amphetamine induced lethality in grouped mice(GAL) when administered perorally; Inactive; type: functional, organism-based
Mus musculus [8] = experiment: Compound was tested for the neuroleptic activity as measured by it's antagonism of d-amphetamine induced lethality in grouped mice(GAL) when administered perorally; type: functional; settings: po
Rattus norvegicus [9] = experiment: Dose causing 50% reduction of motor activity in rats was measured when administered perorally; Inactive at 50 mg/kg; type: functional, organism-based; design: dose 50 mg/kg; procedure, shortened: as §1
Mus musculus [10] = experiment: Compound was tested for the neuroleptic activity as measured by it's antagonism of d-amphetamine induced lethality in grouped mice(GAL) when administered perorally; 5.1-9; type: functional; settings: po
Mus musculus [11] = experiment: Compound was tested for the neuroleptic activity as measured by it's antagonism of d-amphetamine induced lethality in grouped mice(GAL) when administered perorally; 9-33; type: functional; settings: po
Mus musculus [12] = experiment: Compound was tested for the neuroleptic activity as measured by it''s antagonism of d-amphetamine induced lethality in grouped mice(GAL) when administered perorally; Inactive at 20 mg/kg; type: functional, organism-based; design: dose 20 mg/kg
Mus musculus [13] = experiment: Minimum effective dose causing antagonism of tetrabenazine induced depression in mice was determined when administered perorally; Inactive; type: functional, organism-based
Mus musculus [14] = experiment: Compound was tested for the neuroleptic activity as measured by it's antagonism of d-amphetamine induced lethality in grouped mice(GAL) when administered perorally; 1.1-2.5; type: functional; settings: po
Mus musculus [15] = experiment: Compound was tested for the neuroleptic activity as measured by it's antagonism of d-amphetamine induced lethality in grouped mice(GAL) when administered perorally; 0.09-0.24; type: functional; settings: po
Mus musculus [16] = experiment: Compound was tested for the neuroleptic activity as measured by it's antagonism of d-amphetamine induced lethality in grouped mice(GAL) when administered perorally; 1.6-3.8; type: functional; settings: po
Mus musculus [17] = experiment: Compound was tested for the neuroleptic activity as measured by it's antagonism of d-amphetamine induced lethality in grouped mice(GAL) when administered perorally; 1-15; type: functional; settings: po
Mus musculus [18] = experiment: Compound was tested for the neuroleptic activity as measured by it's antagonism of d-amphetamine induced lethality in grouped mice(GAL) when administered perorally; 2.5-3.9; type: functional; settings: po
Mus musculus [19] = experiment: Compound was tested for the neuroleptic activity as measured by it's antagonism of d-amphetamine induced lethality in grouped mice(GAL) when administered perorally; 2.4-5.6; type: functional; settings: po
Mus musculus [20] = experiment: Compound was tested for the neuroleptic activity as measured by it's antagonism of d-amphetamine induced lethality in grouped mice(GAL) when administered perorally; 0.1-0.6; type: functional; settings: po
Mus musculus [21] = experiment: Minimum effective dose causing antagonism of tetrabenazine induced depression in mice was determined when administered perorally; Inactive at 25 mg/kg; type: functional, organism-based; design: dose 25 mg/kg
Mus musculus [22] = experiment: Minimum effective dose causing antagonism of tetrabenazine induced depression in mice was determined when administered perorally; Inactive at 20 mg/kg; type: functional, organism-based; design: dose 20 mg/kg
Mus musculus [23] = experiment: Compound was tested for the neuroleptic activity as measured by it's antagonism of d-amphetamine induced lethality in grouped mice(GAL) when administered perorally; 1.1-1.9; type: functional; settings: po
Mus musculus [24] = experiment: Compound was tested for the neuroleptic activity as measured by it's antagonism of d-amphetamine induced lethality in grouped mice(GAL) when administered perorally; 0.4-3.1; type: functional; settings: po

SMILES: CN1CCN(C2=Nc3cc(Cl)ccc3Nc3ccccc32)CC1 [CLOZAPINE]
- ED50 (Mus musculus [1]): 4.2 mg/kg
- MED (Mus musculus [2]): inactive
- MDD50 (Rattus norvegicus [3]): 21 mg/kg

SMILES: OCCN1CCN(C2=Nc3cc(Cl)ccc3Oc3cscc32)CC1
- ED50 (Mus musculus [4]): 2 mg/kg
- MED (Mus musculus [2]): inactive
- MDD50 (Rattus norvegicus [3]): 19.2 mg/kg

SMILES: Cc1ccc2c(c1)Oc1cscc1C(N1CCN(CCO)CC1)=N2
- MED (Mus musculus [2]): inactive
- MDD50 (Rattus norvegicus [3]): 37 mg/kg

SMILES: CN1CCN(C2=Nc3ccccc3Sc3c2csc3Cl)CC1
- minimal effective dose (Mus musculus [5]): 1.6 mg/kg
- ED50 (Mus musculus [6]): inactive

SMILES: CN1CCN(C2=Nc3cscc3N(C)c3ccc(F)cc32)CC1
- ED50 (Mus musculus [7]): inactive
- minimal effective dose (Mus musculus [5]): 6.25 mg/kg

SMILES: OCCN1CCN(C2=Nc3ccccc3Oc3c2csc3Cl)CC1
- ED50 (Mus musculus [8]): < 10 mg/kg
- MED (Mus musculus [2]): inactive
- MDD50 (Rattus norvegicus [9]): inactive

SMILES: CCN1CCN(C2=Nc3cc(Cl)ccc3Oc3cscc32)CC1
- ED50 (Mus musculus [10]): 6.8 mg/kg
- MED (Mus musculus [2]): inactive
- MDD50 (Rattus norvegicus [3]): <50 mg/kg

SMILES: CN1CCN(C2=Nc3cscc3Nc3ccc(F)cc32)CC1
- ED50 (Mus musculus [11]): 17.5 mg/kg
- MED (Mus musculus [2]): inactive

SMILES: Cc1ccc2c(c1)Oc1cscc1C(N1CCN(C)CC1)=N2
- ED50 (Mus musculus [12]): inactive
- MED (Mus musculus [13]): inactive

SMILES: COc1ccc2c(c1)Oc1cscc1C(N1CCN(C)CC1)=N2
- ED50 (Mus musculus [7]): inactive
- MED (Mus musculus [2]): inactive

SMILES: CN1CCN(C2=Nc3cscc3N(C)c3ccccc32)CC1
- ED50 (Mus musculus [8]): 6.5 mg/kg
- minimal effective dose (Mus musculus [5]): 7.6 mg/kg
- MDD50 (Rattus norvegicus [3]): 51 mg/kg

SMILES: CN(C)CCCN1c2ccccc2CCc2ccccc21 [IMIPRAMINE]
- ED50 (Mus musculus [8]): > 50 mg/kg
- minimal effective dose (Mus musculus [5]): 5 mg/kg
- MDD50 (Rattus norvegicus [3]): >20 mg/kg

SMILES: OCCN1CCN(C2=Nc3cc(Br)ccc3Oc3cscc32)CC1
- ED50 (Mus musculus [8]): < 2.5 mg/kg
- MED (Mus musculus [2]): inactive

SMILES: CN1CCN(C2=Nc3cc(Cl)ccc3Oc3cscc32)CC1
- ED50 (Mus musculus [14]): 1.6 mg/kg
- MED (Mus musculus [2]): inactive
- MDD50 (Rattus norvegicus [3]): 9.6 mg/kg

SMILES: CN1CCN(C2=Nc3cscc3Nc3ccc(Cl)cc32)CC1
- ED50 (Mus musculus [8]): ≤ 5 mg/kg
- MED (Mus musculus [2]): inactive

SMILES: COc1ccc2c(c1)N=C(N1CCN(CCO)CC1)c1cscc1O2
- ED50 (Mus musculus [7]): inactive
- MED (Mus musculus [2]): inactive

SMILES: CN1CCN(C2=Nc3cc(Cl)ccc3Sc3cscc32)CC1
- ED50 (Mus musculus [7]): inactive
- MED (Mus musculus [2]): inactive

SMILES: OCCN1CCN(C2=Nc3ccccc3Sc3cscc32)CC1
- ED50 (Mus musculus [8]): 0.2 mg/kg
- MED (Mus musculus [2]): inactive
- MDD50 (Rattus norvegicus [3]): <10 mg/kg

SMILES: CN1CCN(C2=Nc3ccccc3Oc3ccc(Cl)cc32)CC1 [LOXAPINE]
- ED50 (Mus musculus [15]): 0.14 mg/kg
- MED (Mus musculus [2]): inactive
- MDD50 (Rattus norvegicus [3]): 0.6 mg/kg

SMILES: OCCN1CCN(C2=Nc3ccccc3Oc3cscc32)CC1
- ED50 (Mus musculus [8]): < 10 mg/kg
- MED (Mus musculus [2]): inactive
- MDD50 (Rattus norvegicus [3]): 5.4 mg/kg

SMILES: CN1CCN(C2=Nc3ccccc3Oc3c2csc3Cl)CC1
- ED50 (Mus musculus [16]): 2.4 mg/kg
- minimal effective dose (Mus musculus [5]): 12.5 mg/kg
- MDD50 (Rattus norvegicus [3]): <50 mg/kg

SMILES: CCN1CCN(C2=Nc3cc(C)ccc3Oc3cscc32)CC1
- ED50 (Mus musculus [17]): 3.9 mg/kg
- MED (Mus musculus [13]): inactive
- MDD50 (Rattus norvegicus [3]): <50 mg/kg

SMILES: CN1CCN(C2=Nc3cc(Br)ccc3Oc3cscc32)CC1
- ED50 (Mus musculus [18]): 3.1 mg/kg
- MED (Mus musculus [2]): inactive
- MDD50 (Rattus norvegicus [3]): 16.4 mg/kg

SMILES: Cc1ccc2c(c1)N=C(N1CCN(C)CC1)c1cscc1O2
- ED50 (Mus musculus [19]): 3.6 mg/kg
- MED (Mus musculus [13]): inactive
- MDD50 (Rattus norvegicus [3]): 5.96 mg/kg

SMILES: CN1CCN(C2=Nc3ccccc3Sc3cscc32)CC1
- ED50 (Mus musculus [20]): 0.2 mg/kg
- MED (Mus musculus [21]): inactive
- MDD50 (Rattus norvegicus [3]): <10 mg/kg

SMILES: CN1CCN(C2=Nc3cscc3Nc3ccccc32)CC1
- ED50 (Mus musculus [8]): 3.2 mg/kg
- MED (Mus musculus [22]): inactive
- MDD50 (Rattus norvegicus [3]): 15 mg/kg

SMILES: CN1CCN(C2=Nc3cscc3N(C)c3ccc(Cl)cc32)CC1
- ED50 (Mus musculus [12]): inactive
- minimal effective dose (Mus musculus [5]): 1.56 mg/kg
- MDD50 (Rattus norvegicus [3]): 4.1 mg/kg

SMILES: Cc1cccc2c1N=C(N1CCN(CCO)CC1)c1cscc1O2
- ED50 (Mus musculus [12]): inactive

SMILES: Cc1ccc2c(c1)N=C(N1CCN(CCO)CC1)c1cscc1O2
- ED50 (Mus musculus [12]): inactive
- MDD50 (Rattus norvegicus [3]): 27.2 mg/kg

SMILES: CCN1CCN(C2=Nc3ccccc3Oc3cscc32)CC1
- ED50 (Mus musculus [23]): 1.4 mg/kg
- MED (Mus musculus [2]): inactive
- MDD50 (Rattus norvegicus [3]): 1.66 mg/kg

SMILES: CN1CCN(C2=Nc3ccccc3Oc3cscc32)CC1
- ED50 (Mus musculus [8]): 1.4 mg/kg
- MED (Mus musculus [21]): inactive
- MDD50 (Rattus norvegicus [3]): 1.3 mg/kg

SMILES: COc1ccc2c(c1)N=C(N1CCN(C)CC1)c1cscc1O2
- ED50 (Mus musculus [7]): inactive

SMILES: Cc1cccc2c1N=C(N1CCN(C)CC1)c1cscc1O2
- ED50 (Mus musculus [24]): 1.2 mg/kg
- MED (Mus musculus [2]): inactive
- MDD50 (Rattus norvegicus [3]): >50 mg/kg

SMILES: Cc1cc2c(cc1C)Sc1cscc1C(N1CCN(C)CC1)=N2
- ED50 (Mus musculus [7]): inactive
- MED (Mus musculus [2]): inactive
